Measured values published in ChEMBL document CHEMBL4017468, “Synthesis and biological evaluation of pyrimidine derivatives with diverse azabicyclic ether/amine as novel GPR119 agonist” (Bioorg Med Chem Lett, 2017).

Tests used:
[1] = molecular target: T1, Glucose-dependent insulinotropic receptor (Homo sapiens) (UniProt Q8TDV5); assay: Agonist activity at human GPR119 expressed in HEK293 cells assessed as increase in cAMP stimulation measured after 60 mins by TR-FRET assay relative to oleoylethanolamide; format: functional, cell-based
T1 sequence (whole entry): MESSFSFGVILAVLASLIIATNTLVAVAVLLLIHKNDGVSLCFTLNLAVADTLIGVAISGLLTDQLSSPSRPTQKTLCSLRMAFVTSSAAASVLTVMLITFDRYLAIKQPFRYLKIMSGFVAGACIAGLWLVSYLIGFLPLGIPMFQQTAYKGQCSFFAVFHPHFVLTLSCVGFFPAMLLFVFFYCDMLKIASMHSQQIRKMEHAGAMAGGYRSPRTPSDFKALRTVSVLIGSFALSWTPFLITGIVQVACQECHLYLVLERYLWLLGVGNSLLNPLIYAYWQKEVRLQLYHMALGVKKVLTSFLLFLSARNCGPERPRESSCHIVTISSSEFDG
Outline: (§1)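 HEK293 cells seeded at 4×10^3 cells/well, grown 24 h, then transiently transfected with a GPR119 expression plasmid using Lipofectamine/Plus. After 24 h, compounds were added in KRBH buffer with 0.1% BSA and 500 μM IBMX for 60 min at 37 °C. Cells were lysed 10 min at room temperature (50 mM phosphate, 1 M KF, 1.25% Triton X-100, pH 7.0). cAMP was read by HTRF. EC50 was taken as the concentration giving 50% of OEA-stimulated cAMP, and %max as the response relative to maximal OEA effect.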

[2] = molecular target: T2, Glucose-dependent insulinotropic receptor (Homo sapiens, UniProt Q8TDV5); assay: Agonist activity at human GPR119 expressed in HEK293 cells assessed as increase in cAMP stimulation measured after 60 mins by TR-FRET assay; format: functional, cell-based; outline: as §1
T2 sequence (Q8TDV5 whole entry): T1 sequence (whole entry)

Row | %max [1] | EC50 [2] | SMILES
1 | 86.7% | 0.0056 µM | CC(C)(C)OC(=O)N1CC2CC1CC2Oc1ncnc(Nc2ccc(S(C)(=O)=O)cc2F)c1[N+](=O)[O-] (stereo unspecified)
2 | 32.9% | > 10 µM | CC(C)(C)OC(=O)N1CC2CCC1CC2Oc1ncnc(Nc2ccc(S(C)(=O)=O)cc2F)c1[N+](=O)[O-] (stereo unspecified)
3 | 101% | 0.11 µM | CC(C)(C)OC(=O)N1CC2CC1CC2Oc1ncnc(Nc2ccc(S(C)(=O)=O)cc2)c1[N+](=O)[O-] (stereo unspecified)
4 | 58.4% | 0.315 µM | CC(C)(C)OC(=O)N1CC2CC(Oc3ncnc(Nc4ccc(S(C)(=O)=O)cc4)c3[N+](=O)[O-])C1C2 (stereo unspecified)
5 | 52.6% | 0.0777 µM | CC(C)(C)OC(=O)N1CC2CC(Oc3ncnc(Nc4ccc(S(C)(=O)=O)cc4F)c3[N+](=O)[O-])C1C2 (stereo unspecified)
6 | 100% |  | CCCCCCCC/C=C\CCCCCCCC(=O)NCCO
7 | 112% | 0.0012 µM | CC(C)(C)OC(=O)N1C[C@@H]2CC[C@@H]1C[C@@H]2Oc1ncnc(Nc2ccc(S(C)(=O)=O)cc2F)c1[N+](=O)[O-] (relative stereo)
8 |  | 0.053 µM | CC(C)(C)OC(=O)N1CC2CC(Nc3ncnc(Nc4ccc(S(C)(=O)=O)cc4F)c3[N+](=O)[O-])C1C2 (stereo in doubt; 27e) [listing 1 of 2 here]
9 | 76.7% |  | CC(C)(C)OC(=O)N1CC2CC(Nc3ncnc(Nc4ccc(S(C)(=O)=O)cc4F)c3[N+](=O)[O-])C1C2 (stereo in doubt; 27e) [listing 2 of 2 here]
10 |  | > 1 µM | CC(C)(C)OC(=O)N1CC2CC(Nc3ncnc(Nc4ccc(S(C)(=O)=O)cc4)c3[N+](=O)[O-])C1C2 (stereo in doubt; 27f) [listing 1 of 2 here]
11 | 38.9% |  | CC(C)(C)OC(=O)N1CC2CC(Nc3ncnc(Nc4ccc(S(C)(=O)=O)cc4)c3[N+](=O)[O-])C1C2 (stereo in doubt; 27f) [listing 2 of 2 here]
12 |  | 0.236 µM | CC(C)(C)OC(=O)N1CC2CC(Nc3ncnc(Nc4ccc(S(C)(=O)=O)cc4F)c3[N+](=O)[O-])C1C2 (stereo in doubt; 27g) [listing 1 of 2 here]
13 | 63.4% |  | CC(C)(C)OC(=O)N1CC2CC(Nc3ncnc(Nc4ccc(S(C)(=O)=O)cc4F)c3[N+](=O)[O-])C1C2 (stereo in doubt; 27g) [listing 2 of 2 here]
14 |  | > 10 µM | CC(C)(C)OC(=O)N1CC2CC(Nc3ncnc(Nc4ccc(S(C)(=O)=O)cc4)c3[N+](=O)[O-])C1C2 (stereo in doubt; 27h) [listing 1 of 2 here]
15 | 21.6% |  | CC(C)(C)OC(=O)N1CC2CC(Nc3ncnc(Nc4ccc(S(C)(=O)=O)cc4)c3[N+](=O)[O-])C1C2 (stereo in doubt; 27h) [listing 2 of 2 here]
16 |  | 0.0049 µM | CC(C)(C)OC(=O)N1CC2CC1CC2Nc1ncnc(Nc2ccc(S(C)(=O)=O)cc2F)c1[N+](=O)[O-] (stereo in doubt; 27i) [listing 1 of 2 here]
17 | 97% |  | CC(C)(C)OC(=O)N1CC2CC1CC2Nc1ncnc(Nc2ccc(S(C)(=O)=O)cc2F)c1[N+](=O)[O-] (stereo in doubt; 27i) [listing 2 of 2 here]
18 |  | 0.0482 µM | CC(C)(C)OC(=O)N1CC2CC1CC2Nc1ncnc(Nc2ccc(S(C)(=O)=O)cc2)c1[N+](=O)[O-] (stereo in doubt; 27j) [listing 1 of 2 here]

Row | %max [1] | EC50 [2] | SMILES
19 | 94.3% |  | CC(C)(C)OC(=O)N1CC2CC1CC2Nc1ncnc(Nc2ccc(S(C)(=O)=O)cc2)c1[N+](=O)[O-] (stereo in doubt; 27j) [listing 2 of 2 here]
20 |  | > 10 µM | CC(C)(C)OC(=O)N1CC2CC1CC2Nc1ncnc(Nc2ccc(S(C)(=O)=O)cc2F)c1[N+](=O)[O-] (stereo in doubt; 27k) [listing 1 of 2 here]
21 | 34.8% |  | CC(C)(C)OC(=O)N1CC2CC1CC2Nc1ncnc(Nc2ccc(S(C)(=O)=O)cc2F)c1[N+](=O)[O-] (stereo in doubt; 27k) [listing 2 of 2 here]
22 |  | > 10 µM | CC(C)(C)OC(=O)N1CC2CC1CC2Nc1ncnc(Nc2ccc(S(C)(=O)=O)cc2)c1[N+](=O)[O-] (stereo in doubt; 27l) [listing 1 of 2 here]
23 | 25.1% |  | CC(C)(C)OC(=O)N1CC2CC1CC2Nc1ncnc(Nc2ccc(S(C)(=O)=O)cc2)c1[N+](=O)[O-] (stereo in doubt; 27l) [listing 2 of 2 here]
24 |  | 0.0031 µM | CC(C)(C)OC(=O)N1CC2CCC1CC2Oc1ncnc(Nc2ccc(S(C)(=O)=O)cc2)c1[N+](=O)[O-] (stereo in doubt; 27n) [listing 1 of 2 here]
25 | 71.9% |  | CC(C)(C)OC(=O)N1CC2CCC1CC2Oc1ncnc(Nc2ccc(S(C)(=O)=O)cc2)c1[N+](=O)[O-] (stereo in doubt; 27n) [listing 2 of 2 here]
26 |  | > 10 µM | CC(C)(C)OC(=O)N1CC2CCC1CC2Oc1ncnc(Nc2ccc(S(C)(=O)=O)cc2)c1[N+](=O)[O-] (stereo in doubt; 27p) [listing 1 of 2 here]
27 | 44.7% |  | CC(C)(C)OC(=O)N1CC2CCC1CC2Oc1ncnc(Nc2ccc(S(C)(=O)=O)cc2)c1[N+](=O)[O-] (stereo in doubt; 27p) [listing 2 of 2 here]
28 |  | 0.0018 µM | CC(C)(C)OC(=O)N1CC2CCC1CC2Nc1ncnc(Nc2ccc(S(C)(=O)=O)cc2F)c1[N+](=O)[O-] (stereo in doubt; 27q) [listing 1 of 2 here]
29 | 104% |  | CC(C)(C)OC(=O)N1CC2CCC1CC2Nc1ncnc(Nc2ccc(S(C)(=O)=O)cc2F)c1[N+](=O)[O-] (stereo in doubt; 27q) [listing 2 of 2 here]
30 |  | 0.0056 µM | CC(C)(C)OC(=O)N1CC2CCC1CC2Nc1ncnc(Nc2ccc(S(C)(=O)=O)cc2)c1[N+](=O)[O-] (stereo in doubt; 27r) [listing 1 of 2 here]
31 | 78.9% |  | CC(C)(C)OC(=O)N1CC2CCC1CC2Nc1ncnc(Nc2ccc(S(C)(=O)=O)cc2)c1[N+](=O)[O-] (stereo in doubt; 27r) [listing 2 of 2 here]
32 |  | 0.0053 µM | CC(C)(C)OC(=O)N1CC2CCC1CC2Nc1ncnc(Nc2ccc(S(C)(=O)=O)cc2F)c1[N+](=O)[O-] (stereo in doubt; 27s) [listing 1 of 2 here]
33 | 63.2% |  | CC(C)(C)OC(=O)N1CC2CCC1CC2Nc1ncnc(Nc2ccc(S(C)(=O)=O)cc2F)c1[N+](=O)[O-] (stereo in doubt; 27s) [listing 2 of 2 here]
34 |  | 0.0064 µM | CC(C)(C)OC(=O)N1CC2CCC1CC2Nc1ncnc(Nc2ccc(S(C)(=O)=O)cc2)c1[N+](=O)[O-] (stereo in doubt; 27t) [listing 1 of 2 here]
35 | 58.1% |  | CC(C)(C)OC(=O)N1CC2CCC1CC2Nc1ncnc(Nc2ccc(S(C)(=O)=O)cc2)c1[N+](=O)[O-] (stereo in doubt; 27t) [listing 2 of 2 here]
